Reference: ChEMBL document CHEMBL3272238, “Synthesis and biological evaluation of fragmented derivatives of tetrahydroisoquinolines. 3. Trimetoquinol studies” (J Med Chem, 1976)
Active and inactive are the calls of the source.

Legend:
Cavia porcellus [1] = species on record: Cavia porcellus; assay: Agonist activity at beta-adrenoceptor in guinea pig trachea assessed as […] of carbachol-induced contraction by force-displacement transducer analysis; assay type: tissue-based
In short: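 Tissue strips held at 1 g tension in Krebs bicarbonate-glucose solution at 37°, equilibrated 1-1.5 h, then drug-induced tension changes recorded isometrically. Cumulative log-concentration curves were built, and the ED₅₀ (concentration giving half-maximal response) was read from each curve.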

Cavia porcellus [2] = species on record: Cavia porcellus; assay: Chronotropic activity in guinea pig atrium assessed as increase in atrial rate by force displacement transducer analysis; assay type: functional, tissue-based; details: Cardiac atrium
In short: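 Isolated right atrium given cumulative test doses, with rate recorded over 3 min per dose at 1- and 3-min readings. Chronotropic responses were expressed relative to the maximum from 10⁻⁵ M isoproterenol added at the end of each run. ED₅₀ (half-maximal) was taken from individual plots.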

Rattus norvegicus = species on record: Rattus norvegicus; assay: Induction of lipolysis in Sprague-Dawley rat fat cells assessed as increase in glycerol level at 10^-8 to 10^-4 M; assay type: functional
In short: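 Fat cells from epididymal tissue of nonfasted male rats (200–250 g) were isolated by collagenase digestion in Krebs bicarbonate with 3% BSA. Drug (1×10⁻⁸–3×10⁻⁴ M) was incubated 1 h at 37° in air, stopped with equal-volume 10% TCA, and glycerol assayed. Release was normalized to 10⁻⁶ M isoproterenol maximum; mean of N=3 ± SEM.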

Measured: Activity

COc1cc(CC(NC(C)C)c2ccc(O)c(O)c2)cc(OC)c1OC (stereo not given)
active: Cavia porcellus [1] | Cavia porcellus [2] | Rattus norvegicus

COc1cc(C[C@@H]2NCCc3cc(O)c(O)cc32)cc(OC)c1OC (racemic)
active: Cavia porcellus [1] | Cavia porcellus [2] | Rattus norvegicus

CCNC(Cc1cc(OC)c(OC)c(OC)c1)c1ccc(O)c(O)c1 (stereo not given)
active: Cavia porcellus [1] | Cavia porcellus [2] | Rattus norvegicus

CNC(Cc1cc(OC)c(OC)c(OC)c1)c1ccc(O)c(O)c1 (stereo not given)
active: Cavia porcellus [1] | Cavia porcellus [2] | Rattus norvegicus

COc1cc(CC(N)c2ccc(O)c(O)c2)cc(OC)c1OC (stereo not given)
active: Cavia porcellus [1] | Cavia porcellus [2] | Rattus norvegicus
